Measured values taken from ChEMBL document CHEMBL6134766, “Design, synthesis, and evaluation of benzhydrylpiperazine-based novel dual COX-2/5-LOX inhibitors with anti-inflammatory and anti-cancer activity” (RSC Med Chem, 2025).
Calls of active or inactive are those of the source. No cut-off for these calls is given here.

What was measured:
Rattus norvegicus [1] = assay: Anti-inflammatory activity in carrageenan-induced paw edema Wistar rat model assessed as swelling thickness of paw at 10 mg/kg, po measured after 6 hrs by digital vernier caliper (reference value: 8.33 +/- 0.42 millimeter); assay type: functional
Rattus norvegicus [2] = assay: Anti-inflammatory activity in carrageenan-induced paw edema Wistar rat model assessed as swelling thickness of paw at 10 mg/kg, po measured after 3 hrs by digital vernier caliper (reference value: 8.56 +/- 0.45 millimeter); assay type: functional
Gastric mucosa [3] = assay: Antioxidant activity in gastric mucosal tissue in Wistar rat assessed as increase in SOD level at 10 mg/kg, po; assay type: functional, organism-based
How it was run: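 Gastric tissue from fasted rats (dosed orally once daily for 3 days in 0.3% Na CMC) homogenized in cold PBS pH 7.4, centrifuged 1000 rpm, 10 min, 4 °C; protein by Bradford; SOD measured in supernatant per reported procedure.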

Rattus norvegicus [4] = assay: Anti-inflammatory activity in carrageenan-induced paw edema Wistar rat model assessed as swelling thickness of paw at 10 mg/kg, po measured after 4 hrs by digital vernier caliper (reference value: 8.36 +/- 0.78 millimeter); assay type: functional
Rattus norvegicus [5] = assay: Anti-inflammatory activity in carrageenan-induced paw edema Wistar rat model assessed as increase in IL-10 level in paw tissue at 10 mg/kg, po measured for 6 hrs by ELISA; assay type: functional, organism-based
How it was run: (§1)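 Paw tissue taken from carrageenan-edema rats dosed orally at 5, 10 or 20 mg kg−1. Tissue rinsed in PBS pH 7.4, minced, homogenized, filtered and centrifuged at 2000 rpm for 20 min at 4 °C. Supernatant assayed by ELISA for PGE2, IL-6, TNF-α and IL-10. Data as mean ± SD.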

Rattus norvegicus [6] = assay: Analgesic activity in acetic acid-induced pain Wistar rat model assessed as number of writhing at 10 mg/kg, po pretreated for 30 mins followed by acetic acid treatment measured for 30 mins by writhing test (reference value: 40.33 +/- 3.01); assay type: functional; conditions: time 60 min, 1 h
[7] = Toxicity in Wistar rat assessed as change in serum urea level at 10 mg/kg, po; assay type: organism-based; conditions: in vivo
How it was run: (§2)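 Rats dosed orally in 0.3% Na CMC; retro-orbital blood clotted at room temperature, serum separated at 2000 rpm, 20 min, 4 °C; ALT, AST, creatinine and urea by commercial kits; n = 6 per group, mean ± SD; Tukey test after repeated-measures one-way ANOVA.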

[8] = Toxicity in fasting Wistar rat assessed as ulcer score at 10 mg/kg, po via gavage treated for 3 days consecutively by H and E staining based analysis (reference value: 0); assay type: organism-based; conditions: in vivo, 72 h, time 3 day
How it was run: (§3)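 Fasted rats, n = 6/group, gavaged once daily for 3 days in 0.3% Na CMC (vehicle control 0.3% CMC); killed under anaesthesia 6 h after day-3 dose; stomachs saline-washed, mucosa examined with hand lens; ulcer score, index and % ulceration by reported scoring; some stomachs formalin-fixed, H&E stained.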

Rattus norvegicus [9] = assay: Anti-inflammatory activity in carrageenan-induced paw edema Wistar rat model assessed as swelling thickness of paw at 10 mg/kg, po measured after 5 hrs by digital vernier caliper (reference value: 8.47 +/- 0.32 millimeter); assay type: functional
[10] = Toxicity in fasting Wistar rat assessed as ulceration at 10 mg/kg, po via gavage treated for 3 days consecutively by H and E staining based analysis (reference value: 0 %); assay type: organism-based; conditions: in vivo, 72 h, time 3 day; how it was run: as §3
[11] = Toxicity in Wistar rat assessed as change in serum creatinine level at 10 mg/kg, po; assay type: organism-based; conditions: in vivo; how it was run: as §2
Gastric mucosa [12] = assay: Antioxidant activity in gastric mucosal tissue in Wistar rat assessed as decrease in nitrite level at 10 mg/kg, po; assay type: functional, organism-based
How it was run: (§4)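 Fasted rats (n = 6/group) gavaged once daily for 3 days in 0.3% Na CMC and sacrificed 6 h after the final dose. Randomly chosen stomachs homogenized in cold PBS pH 7.4 and centrifuged at 1000 rpm for 10 min at 4 °C. Supernatant protein measured by Bradford assay; GSH and nitrate then measured by reported methods.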

Rattus norvegicus [13] = assay: Anti-inflammatory activity in carrageenan-induced paw edema Wistar rat model assessed as swelling thickness of paw at 10 mg/kg, po measured after 2 hrs by digital vernier caliper (reference value: 8.65 +/- 0.53 millimeter); assay type: functional
Rattus norvegicus [14] = assay: Anti-inflammatory activity in carrageenan-induced paw edema Wistar rat model assessed as decrease in IL-6 level in paw tissue at 10 mg/kg, po measured for 6 hrs by ELISA; assay type: functional, organism-based; how it was run: as §1
Rattus norvegicus [15] = assay: Anti-inflammatory activity in carrageenan-induced paw edema Wistar rat model assessed as decrease in TNF-alpha level in paw tissue at 10 mg/kg, po measured for 6 hrs by ELISA; assay type: functional, organism-based; how it was run: as §1
Rattus norvegicus [16] = assay: Anti-inflammatory activity in carrageenan-induced paw edema Wistar rat model assessed as swelling thickness of paw at 10 mg/kg, po measured immediately by digital vernier caliper (reference value: 3.48 +/- 0.21 millimeter); assay type: functional
Rattus norvegicus [17] = assay: Anti-inflammatory activity in carrageenan-induced paw edema Wistar rat model assessed as swelling thickness of paw at 10 mg/kg, po measured after 1 hr by digital vernier caliper (reference value: 8.47 +/- 0.25 millimeter); assay type: functional
[18] = Toxicity in fasting Wistar rat assessed as ulcer index at 10 mg/kg, po via gavage treated for 3 days consecutively by H and E staining based analysis (reference value: 0); assay type: organism-based; conditions: in vivo, 72 h, time 3 day; how it was run: as §3
[19] = Toxicity in Wistar rat assessed as change in serum AST level at 10 mg/kg, po; assay type: organism-based; conditions: in vivo; how it was run: as §2
[20] = Toxicity in Wistar rat assessed as change in serum ALT level at 10 mg/kg, po; assay type: organism-based; conditions: in vivo; how it was run: as §2
Gastric mucosa [21] = assay: Antioxidant activity in gastric mucosal tissue in Wistar rat assessed as increase in GSH level at 10 mg/kg, po; assay type: functional, organism-based; how it was run: as §4

In the case of COc1ccc2c(c1)c(CC(=O)O)c(C)n2C(=O)c1ccc(Cl)cc1 [INDOMETHACIN], the Activity (Rattus norvegicus [1]) is reported as 3.29 mm, the Activity (Rattus norvegicus [2]) is reported as 3.38 mm and the Activity (Gastric mucosa [3]) is reported as “Active”. The Activity (Rattus norvegicus [4]) was 3.14 mm, the Activity (Rattus norvegicus [5]) was “Active” and the Activity (Rattus norvegicus [6]) was 16.5. For the same compound, the Activity [7] was “Toxic”, the Activity [8] was 3.041 and the Activity (Rattus norvegicus [9]) was 3.17 mm. The Activity [10] was 100%, the Activity [11] was “Toxic” and the Activity (Gastric mucosa [12]) was “Active”. The Activity (Rattus norvegicus [13]) was 3.73 mm, the Activity (Rattus norvegicus [14]) was “Active” and the Activity (Rattus norvegicus [15]) was “Active”. The Activity (Rattus norvegicus [16]) was 3.37 mm, the Activity (Rattus norvegicus [17]) was 3.74 mm and the UI [18] was 304.16. For the same compound, the Activity [19] was “Toxic”, the Activity [20] was “Toxic” and the Activity (Gastric mucosa [21]) was “Active”.
